Measurements published in ChEMBL document CHEMBL4390654, “Microwave-assisted solid-phase synthesis of antisense acpP peptide nucleic acid-peptide conjugates active against colistin- and tigecycline-resistant E. coli and K. pneumoniae” (Eur J Med Chem, 2019).
Square brackets hold non-standard residues; d marks the D form. Peptide text beside a SMILES is read from it. Ahx = NCCCCCC(=O)O

Columns and labels:
Klebsiella pneumoniae [1] = experiment: Antibacterial activity against multi-drug resistant Klebsiella pneumoniae NMI 2697/14 assessed as reduction in microbial growth incubated for 20 hrs; format: functional; settings: NMI 2697/14, 20 h
How it was run: (§1)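 Broth microdilution MIC (modified Hancock protocol) in non-binding polystyrene plates. Inoculum ~2 × 10^5 CFU/mL in Mueller-Hinton broth with Mg²⁺ and Ca²⁺ at 4 mg/L each. Compounds dissolved in water, diluted in 0.01% acetic acid/0.2% BSA (final), added as 10× stocks. Covered plates incubated 20 h at 35 °C (± 2 °C) with 220 rpm circular shaking before MIC read.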

Escherichia coli [2] = experiment: Antibacterial activity against Escherichia coli ATCC 25922 assessed as reduction in microbial growth incubated for 20 hrs; format: functional; settings: ATCC 25922, 20 h; how it was run: as §1
Acinetobacter baumannii = experiment: Antibacterial activity against Acinetobacter baumannii ATCC 19606 assessed as reduction in microbial growth incubated for 20 hrs; format: functional; settings: ATCC 19606 = CIP 70.34 = JCM 6841, 20 h
How it was run: (§2)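 Broth microdilution MIC after a modified Hancock protocol for cationic peptides, in non-binding polystyrene plates. Inoculum ~2 × 10^5 CFU/mL in Mueller-Hinton broth with Mg²⁺ and Ca²⁺ at 4 mg/L each. Compounds dissolved in water, diluted in 0.01% acetic acid, 0.2% BSA (final), added as 10× aliquots. Covered plates incubated 20 h at 35 °C (± 2 °C) with shaking at 220 rpm. MIC read as lowest inhibiting concentration.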

Escherichia coli [3] = experiment: Antibacterial activity against multi-drug resistant Escherichia coli NMI 3548/14 assessed as reduction in microbial growth incubated for 20 hrs; format: functional; settings: NMI 3548/14, 20 h; how it was run: as §1
Escherichia coli [4] = experiment: Antibacterial activity against multi-drug resistant Escherichia coli NMI 3898/15 assessed as reduction in microbial growth incubated for 20 hrs; format: functional; settings: NMI 3898/15, 20 h; how it was run: as §1
Staphylococcus aureus = experiment: Antibacterial activity against Staphylococcus aureus ATCC 29213 assessed as reduction in microbial growth incubated for 20 hrs; format: functional; settings: ATCC 29213, 20 h; how it was run: as §2
Escherichia coli [5] = experiment: Antibacterial activity against Escherichia coli lacking a functional SbmA assessed as reduction in microbial growth incubated for 20 hrs; how it was run: as §2
Pseudomonas aeruginosa = experiment: Antibacterial activity against Pseudomonas aeruginosa PAO1 assessed as reduction in microbial growth incubated for 20 hrs; format: functional; settings: PAO1, 20 h; how it was run: as §2
Klebsiella pneumoniae [6] = experiment: Antibacterial activity against multi-drug resistant Klebsiella pneumoniae NMI 3081/09 assessed as reduction in microbial growth incubated for 20 hrs; format: functional; settings: NMI 3081/09, 20 h; how it was run: as §1
Klebsiella pneumoniae [7] = experiment: Antibacterial activity against Klebsiella pneumoniae ATCC 13883 assessed as reduction in microbial growth incubated for 20 hrs; format: functional; settings: ATCC 13883, 20 h; how it was run: as §2
[8] = Hemolytic activity against RBC (unknown origin) at 100 uM; format: ADME, cell-based, Erythrocyte; settings: red blood cells (erythrocytes); read-out: Activity

SMILES | MIC (Klebsiella pneumoniae [1]) [µg/mL] | MIC (Escherichia coli [2]) [µg/mL] | MIC (Acinetobacter baumannii) [µg/mL] | MIC (Escherichia coli [3]) [µg/mL] | MIC (Escherichia coli [4]) [µg/mL] | MIC (Staphylococcus aureus) [µg/mL] | MIC (Escherichia coli [5]) [µg/mL] | MIC (Pseudomonas aeruginosa) [µg/mL] | MIC (Klebsiella pneumoniae [6]) [µg/mL] | MIC (Klebsiella pneumoniae [7]) [µg/mL] | hemolysis at 100 µM [8] [%]
CC[C@H](C)[C@H](NC(=O)[C@H](CCCCN)NC(=O)[C@H]([C@@H](C)CC)N(C(=O)[C@H](CCCNC(=N)N)NC(=O)CCCCCNC(=O)[C@@H](N)CCCNC(=N)N)C(=O)[C@H](CCCNC(=N)N)NC(=O)CCCCCNC(=O)[C@@H](N)CCCNC(=N)N)C(=O)N[C@@H](CC(C)C)C(=O)N[C@@H](Cc1ccccc1)C(=O)N[C@@H](CCC(N)=O)C(=O)N[C@@H](CC(N)=O)C(=O)N[C@@H](CCCNC(=N)N)C(=O)N[C@@H](CCCNC(=N)N)C(=O)N[C@@H](CCSC)C(=O)N[C@@H](CCCCN)C(=O)N[C@@H](Cc1c[nH]c2ccccc12)C(=O)N[C@@H](CCCCN)C(=O)N[C@@H](CCCCN)C(=O)N[C@@H](CSC1CC(=O)N(CCC(=O)NCCOCCOC(=O)N[C@@H](CS)C(=O)N[C@H](C(=O)N[C@@H](CS)C(=O)N[C@@H](C)C(=O)N[C@H](C(=O)N[C@@H](C)C(=O)N[C@@H](CS)C(=O)N[C@H](C(=O)N[C@@H](CS)C(=O)N[C@H](C(N)=O)[C@@H](C)O)[C@@H](C)O)[C@@H](C)O)[C@@H](C)O)C1=O)C(N)=O (stereo partly drawn) | > 64 | 8 | 16 | 16 to 32 | 32 to 64 | > 64 | 8 to 16 | 32 to 64 | > 64 | 2 to 4 | < 1
CC[C@H](C)[C@H](NC(=O)[C@@H]1CCCN1C(=O)[C@H](CCCNC(=N)N)NC(=O)[C@@H]1CCCN1C(=O)[C@H](Cc1cnc[nH]1)NC(=O)[C@H](CO)NC(=O)[C@@H](NC(=O)[C@@H]1CCCN1C(=O)[C@H](CCCNC(=N)N)NC(=O)[C@@H]1CCCN1C(=O)[C@H](CO)NC(=O)[C@H](Cc1ccc(O)cc1)NC(=O)[C@@H]1CCCN1C(=O)[C@H](CCCNC(=N)N)NC(=O)[C@@H]1CCCN1C(=O)[C@H](CCCNC(=N)N)NC(=O)CCCCCNC(=O)[C@@H](N)CCCNC(=N)N)[C@@H](C)O)C(=O)N[C@@H](CCCNC(=N)N)C(=O)N[C@H](C(=O)N[C@@H](CS)C(=O)N[C@H](C(=O)N[C@@H](CS)C(=O)N[C@H](C(=O)N[C@H](C(=O)N[C@@H](C)C(=O)N[C@@H](CS)C(=O)N[C@@H](C)C(=O)N[C@@H](CS)C(=O)N[C@H](C(N)=O)[C@@H](C)O)[C@@H](C)O)[C@@H](C)O)[C@@H](C)O)C(C)C (H-R[Ahx]RPRPYSPRPTSHPRPIRVCTCTTACACT-NH2) | > 64 | > 64 | > 64 | > 64 | > 64 | > 64 | > 64 | > 64 | 8 to 16 | 64 | < 1
CC[C@H](C)[C@H](NC(=O)[C@H](CCCCN)NC(=O)[C@H]([C@@H](C)CC)N(C(=O)[C@H](CCCNC(=N)N)NC(=O)CCCCCNC(=O)[C@@H](N)CCCNC(=N)N)C(=O)[C@H](CCCNC(=N)N)NC(=O)CCCCCNC(=O)[C@@H](N)CCCNC(=N)N)C(=O)N[C@@H](CC(C)C)C(=O)N[C@@H](Cc1ccccc1)C(=O)N[C@@H](CCC(N)=O)C(=O)N[C@@H](CC(N)=O)C(=O)N[C@@H](CCCNC(=N)N)C(=O)N[C@@H](CCCNC(=N)N)C(=O)N[C@@H](CCSC)C(=O)N[C@@H](CCCCN)C(=O)N[C@@H](Cc1c[nH]c2ccccc12)C(=O)N[C@@H](CCCCN)C(=O)N[C@@H](CCCCN)C(N)=O | > 64 | 8 | 8 | 4 to 8 | 16 | 32 to 64 | 8 | 8 | > 64 | 64 | < 1
